These compounds were tested against T1, Hexokinase-4 (Homo sapiens) (UniProt P35557) (assay: Activity of recombinant human pancreatic glucokinase assessed as glucose half-maximal saturation concentration).
T1 sequence (whole entry): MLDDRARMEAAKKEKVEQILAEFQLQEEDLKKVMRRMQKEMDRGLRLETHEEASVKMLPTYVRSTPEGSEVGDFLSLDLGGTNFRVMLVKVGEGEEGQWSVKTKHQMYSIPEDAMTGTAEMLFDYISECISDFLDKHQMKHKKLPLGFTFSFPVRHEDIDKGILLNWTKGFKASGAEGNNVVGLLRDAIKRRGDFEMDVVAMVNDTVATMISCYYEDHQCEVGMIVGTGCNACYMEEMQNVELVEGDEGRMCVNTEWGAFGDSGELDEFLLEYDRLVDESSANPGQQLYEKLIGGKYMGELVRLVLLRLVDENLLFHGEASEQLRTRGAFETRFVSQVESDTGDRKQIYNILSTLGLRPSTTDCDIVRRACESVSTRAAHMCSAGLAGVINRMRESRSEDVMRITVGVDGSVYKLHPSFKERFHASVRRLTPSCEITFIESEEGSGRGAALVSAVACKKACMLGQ
Procedure, shortened: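 Purified recombinant human pancreatic glucokinase coupled enzymatic assay, compounds in DMSO. Buffer: HEPES pH 7.4, KCl, MgCl2, DTT, ATP, NADP, G6PDH. Half-saturation glucose concentration S0.5 was reported. Values are means of three duplicate runs.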

| SMILES | S50 [mM] |
| --- | --- |
| Cc1cccnc1-c1cc(Oc2ccc(S(C)(=O)=O)cc2)cc(C(=O)Nc2ncc(F)s2)c1 | 1.95 |
| COCCOCn1ccc(NC(=O)c2cc(Oc3ccc(S(C)(=O)=O)cc3)cc(-c3ncccc3C)c2)n1 | 2.33 |
| COCCN(CCOC)Cc1csc(NC(=O)c2cc(Oc3ccc(S(C)(=O)=O)cc3)cc(-c3ncccc3C)c2)n1 | 5.43 |
| COCC(C)NCc1csc(NC(=O)c2cc(Oc3ccc(S(C)(=O)=O)cc3)cc(-c3ncccc3C)c2)n1 (centres undefined) | 2.27 |
| Cc1cccnc1-c1cc(Oc2ccc(S(C)(=O)=O)cc2)cc(C(=O)Nc2ccn(C)n2)c1 | 3.89 |
| COC(CNCc1csc(NC(=O)c2cc(Oc3ccc(S(C)(=O)=O)cc3)cc(-c3ncccc3C)c2)n1)OC | 0.57 |
| Cc1cccnc1-c1cc(Oc2ccc(S(C)(=O)=O)cc2)cc(C(=O)Nc2ccn(CCN3CCOCC3)n2)c1 | 3.54 |
| Cc1cccnc1-c1cc(Oc2ccc(S(C)(=O)=O)cc2)cc(C(=O)Nc2nccs2)c1 | 2.01 |

The next lines start with the values.

| S50 [mM] | SMILES |
| --- | --- |
| 3.24 | Cc1cccnc1-c1cc(Oc2ccc(S(C)(=O)=O)cc2)cc(C(=O)Nc2nc(CN3CCOCC3)cs2)c1 |
| 4.35 | CCNC(=O)Cc1csc(NC(=O)c2cc(Oc3ccc(S(C)(=O)=O)cc3)cc(-c3ncccc3C)c2)n1 |
| 4.56 | COCCN(C)Cc1csc(NC(=O)c2cc(Oc3ccc(S(C)(=O)=O)cc3)cc(-c3ncccc3C)c2)n1 |
| 1.78 | Cc1cccnc1-c1cc(Oc2ccc(S(C)(=O)=O)cc2)cc(C(=O)Nc2nc(CC(=O)NC3CC3)cs2)c1 |
| 3.98 | Cc1cccnc1-c1cc(Oc2ccc(S(C)(=O)=O)cc2)cc(C(=O)Nc2nc(CNC(C)C)cs2)c1 |
| 4.51 | CCCNCc1csc(NC(=O)c2cc(Oc3ccc(S(C)(=O)=O)cc3)cc(-c3ncccc3C)c2)n1 |
| 3.44 | Cc1cccnc1-c1cc(Oc2ccc(S(C)(=O)=O)cc2)cc(C(=O)Nc2nc(CN3CCN(C)CC3)cs2)c1 |
| 3.08 | Cc1cccnc1-c1cc(Oc2ccc(S(C)(=O)=O)cc2)cc(C(=O)Nc2nc(CN3CCNCC3)cs2)c1 |
| 5.79 | CCN(CC)Cc1csc(NC(=O)c2cc(Oc3ccc(S(C)(=O)=O)cc3)cc(-c3ncccc3C)c2)n1 |
| 2.21 | C#CCNCc1csc(NC(=O)c2cc(Oc3ccc(S(C)(=O)=O)cc3)cc(-c3ncccc3C)c2)n1 |

The compounds below were run on Mus musculus (assay: Antidiabetic activity in po dosed C57BL/J6 mouse assessed as reduction of glucose AUC preincubated for 30 mins followed by glucose challenge measured after 30 to 180 mins by oral glucose tolerance test).

| SMILES | Activity |
| --- | --- |
| COCCOCn1ccc(NC(=O)c2cc(Oc3ccc(S(C)(=O)=O)cc3)cc(-c3ncccc3C)c2)n1 | Dose-dependent effect |
